This is a sample that favours compounds with a hit; in the whole collection about 2.8% have one here.
NPY2 pot ag = potentiates or activates human NPY-Y2 receptor | P49146 | cells expressing NPY-Y2, potentiator/agonist read-out | activation, % at 3.6 µM | 220,000 compounds, 0.45% hits | AID 1359; in the data active means activation above about 27%;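 further: cells stimulated with NPY near EC25 plus isoproterenol at EC100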
Target sequence (P49146 whole entry, looked up): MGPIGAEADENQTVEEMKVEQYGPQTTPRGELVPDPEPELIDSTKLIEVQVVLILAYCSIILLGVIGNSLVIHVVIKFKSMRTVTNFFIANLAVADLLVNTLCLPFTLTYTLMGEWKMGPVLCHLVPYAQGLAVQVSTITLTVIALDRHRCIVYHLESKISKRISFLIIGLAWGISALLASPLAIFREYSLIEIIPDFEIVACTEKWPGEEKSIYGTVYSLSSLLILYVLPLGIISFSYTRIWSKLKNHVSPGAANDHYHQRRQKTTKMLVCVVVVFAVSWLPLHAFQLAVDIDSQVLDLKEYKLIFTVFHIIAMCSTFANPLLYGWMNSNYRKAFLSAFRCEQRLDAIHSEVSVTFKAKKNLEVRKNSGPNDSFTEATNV
NPY-Y2 antag = antagonists of human neuropeptide Y receptor Y2 | P49146 | NPY-Y2 expressing cells, antagonist mode | inhibition, % at 2.7 µM | 140,000 compounds, 0.99% hits | AID 793; in the data active means inhibition above about 17%
NPY Y1 blocker = antagonists of human neuropeptide Y receptor Y1; inhibition, % at 3.6 µM; P25929; AID 1040; HEK293-CNG Y1 cells, membrane potential fluorescence; NPY at EC95, then isoproterenol; 200,000 compounds, 1% hits;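 active means inhibition above the campaign mean inhibition of all tested compounds plus 3 SD, cut at about 20% in these data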
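Test system – HEK293 Y1/CNG channel cell line · Also added – NPY agonist 25 nM, then isoproterenol 1 µM plus Ro 20-1724 25 µM · Compound dosing – one concentration, 3.6 µM, in 0.4% DMSO · Schedule – compound incubation 1 h at room temperature, readout 45 min post-stimulation · Technique – fluorescence, membrane potential probe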
EP2 antag = blocks the human prostaglandin E2 receptor EP2; P43116; C6 glioma cells expressing human EP2, cAMP TR-FRET; cells stimulated with saturating PGE2; inhibition, % at 25 µM; 260,000 compounds, 0.52% hits; AID 1422;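 active means percent inhibition above 40 after rounding to a whole number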;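 further: rat C6 glioma host cells with rolipram phosphodiesterase inhibitor present; the protocol text gives 20 µM as final concentration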
NPY-Y1 PAM-ag = potentiators or agonists of human neuropeptide Y receptor Y1; 220,000 compounds, 0.37% hits; NPY-Y1 expressing cells, potentiator/agonist activation; activation, % at 3.6 µM; in the data active means activation above about 33%, passing the limit was not always enough;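 further: cells stimulated with NPY at EC10 then isoproterenol at EC100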
EP2 modulator = EP2 receptor (human) modulation. P43116. EP2-expressing cells, cAMP HTRF FRET, PGE2 co-stimulation. induction, % at 25 µM. 260,000 compounds, 0.83% hits. AID 940;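 active means compounds whose cAMP rise, as percent of the full-agonist control response, exceeds 60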;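 further: rat C6 glioma line stably carrying human EP2 under a CMV promoter; the protocol text gives 20 µM as final concentration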
Numbers stand for hits; ! = repeats disagree.

What do the screens show for `CCC(=O)NC(c1cccs1)c1c(O)ccc2ccccc12` (configuration not stated)?
EP2 antag: inactive; EP2 modulator: inactive

What do the screens show for `Cc1ccccc1OCc1n[nH]c(=S)n1Cc1ccccc1`?
NPY2 pot ag: inactive; NPY-Y2 antag: inactive; NPY Y1 blocker: inactive; EP2 antag: inactive; NPY-Y1 PAM-ag: inactive; EP2 modulator: inactive

Results for CCOC(=O)c1c(CSCc2ccccc2)oc2ccc(O)c(CN(C)C)c12 ?
NPY2 pot ag: inactive; EP2 antag: inactive; NPY-Y1 PAM-ag: inactive; EP2 modulator: inactive

How did COc1ccc(S(=O)(=O)N(Cc2cc3c(C)cc(C)cc3[nH]c2=O)CC2CCCO2)cc1 (configuration not stated) do in these assays?
EP2 antag: inactive; EP2 modulator: inactive

Results for COc1ccc(CN(C(=O)c2nsc(Cl)c2Cl)C(C(=O)NC2CCCC2)c2ccc(C)cc2)cc1 (configuration not stated) ?
NPY2 pot ag: inactive; NPY-Y2 antag: 23; NPY Y1 blocker: 44; EP2 antag: inactive; NPY-Y1 PAM-ag: inactive; EP2 modulator: inactive

Results for CCOC(=O)c1c(NC(=O)CN2CCOCC2)sc2c1CCCC2 ?
NPY2 pot ag: inactive; NPY-Y2 antag: inactive; NPY Y1 blocker: inactive; EP2 antag: inactive; NPY-Y1 PAM-ag: inactive; EP2 modulator: 62.2

How did COCCCNCC(O)COc1cccc2[nH]c(C)cc12 (configuration not stated) do in these assays?
NPY2 pot ag: 101; NPY Y1 blocker: inactive; EP2 antag: inactive; NPY-Y1 PAM-ag: 108; EP2 modulator: inactive

Results for CC(C)(c1ccccc1)c1ccc(OCC(O)CNC2CCN(Cc3ccccc3)CC2)cc1 (configuration not stated) ?
NPY2 pot ag: inactive; NPY Y1 blocker: 21.4; EP2 antag: inactive; NPY-Y1 PAM-ag: inactive; EP2 modulator: inactive

What do the screens show for `O=C(Cc1ccc([N+](=O)[O-])cc1)N1N=C2CCCCC2C1(O)C(F)(F)F` (configuration not stated)?
NPY2 pot ag: inactive; EP2 antag: inactive; NPY-Y1 PAM-ag: inactive; EP2 modulator: 72

What do the screens show for `Cc1sc2nc(SCC(=O)Nc3cccc(Cl)c3)n(C)c(=O)c2c1C`?
EP2 antag: inactive; EP2 modulator: inactive

How did Cc1cc(SCC(=O)Nc2ncc(Cl)cc2Cl)nc2ccccc12 do in these assays?
NPY2 pot ag: inactive; NPY-Y2 antag: inactive; NPY Y1 blocker: inactive; EP2 antag: inactive; NPY-Y1 PAM-ag: inactive; EP2 modulator: inactive

What do the screens show for `CCSc1cnn(-c2ccccc2)c(=O)c1SCC`?
NPY2 pot ag: inactive; NPY-Y2 antag: inactive; NPY Y1 blocker: inactive; EP2 antag: 136.2; NPY-Y1 PAM-ag: inactive; EP2 modulator: inactive

Results for O=C(CSc1nnc2n(Cc3ccccc3F)c3ccccc3n12)c1ccc2c(c1)OCCO2 ?
EP2 antag: inactive; EP2 modulator: inactive

Results for N=C(N)c1ccc(N=Nc2c(O)ccc3c2[nH]c2ccccc23)cc1 ?
EP2 antag: 50.6; EP2 modulator: inactive

Results for COc1ccc(N2CCc3c(C)nc4c(OC)cc(OC)cc4c32)c(OC)c1 ?
NPY2 pot ag: inactive; NPY-Y2 antag: 25; NPY Y1 blocker: 44; NPY-Y1 PAM-ag: inactive; EP2 modulator: inactive

How did Cc1ccc(C(=O)NCCCCNC(=O)c2ccc(C)nc2)cn1 do in these assays?
EP2 antag: inactive; EP2 modulator: inactive

How did O=C(NC1CCCC1)C(c1ccccc1Cl)N(Cc1ccco1)C(=O)Cc1cccs1 (configuration not stated) do in these assays?
EP2 antag: inactive; EP2 modulator: 63.5

Results for O=C(Nc1ccc(C#Cc2ccccc2)cc1)C1CC1 ?
NPY2 pot ag: 38; NPY-Y2 antag: inactive; NPY Y1 blocker: inactive; EP2 antag: inactive; NPY-Y1 PAM-ag: 78; EP2 modulator: inactive

Results for Oc1c(CN2CCN(c3ccccc3)CC2)cc(Br)c2cccnc12 ?
NPY2 pot ag: inactive; EP2 antag: 40.9!; NPY-Y1 PAM-ag: inactive; EP2 modulator: inactive

How did O=C1OC(c2ccccc2)/C(=C(/O)c2ccccc2)C1=O (configuration not stated) do in these assays?
NPY2 pot ag: 62.4; NPY-Y2 antag: inactive; NPY Y1 blocker: inactive; EP2 antag: inactive; NPY-Y1 PAM-ag: 102.6; EP2 modulator: inactive

How did O=C(O)c1ccccc1N=Cc1c(O)n(-c2nccs2)c(=O)c2ccccc12 do in these assays?
NPY2 pot ag: inactive; EP2 antag: inactive; NPY-Y1 PAM-ag: inactive; EP2 modulator: inactive

How did O=C(Cn1cc(C(=O)C2CC2)c2ccccc21)NCc1cccnc1 do in these assays?
EP2 antag: inactive; EP2 modulator: inactive

How did CC(C)NCC(O)c1ccc(NS(C)(=O)=O)cc1 (configuration not stated) do in these assays?
NPY2 pot ag: inactive; NPY Y1 blocker: inactive; EP2 antag: inactive; NPY-Y1 PAM-ag: 96; EP2 modulator: inactive

How did NC(=O)CC(NC(=O)c1ccc(Br)cc1)c1ccc(NCc2ccc(F)cc2)c([N+](=O)[O-])c1 (configuration not stated) do in these assays?
EP2 antag: 51; EP2 modulator: inactive

Results for COc1ccc2c(Cc3c4ccccc4cc4ccccc34)cncc2c1O ?
EP2 antag: 40; EP2 modulator: inactive

How did CCCC1C(C#N)=C(N)OC2=C1C(=O)CCC2 (configuration not stated) do in these assays?
EP2 antag: inactive; EP2 modulator: inactive

How did Cc1cc(C)n(-c2nc3ccccc3c3nc(C)nn23)n1 do in these assays?
NPY2 pot ag: inactive; NPY-Y2 antag: inactive; NPY Y1 blocker: inactive; EP2 antag: inactive; NPY-Y1 PAM-ag: inactive; EP2 modulator: inactive

Results for Cc1cc(C)c2c(=O)n(CC(=O)Nc3cccc(Cl)c3C)sc2n1 ?
NPY2 pot ag: inactive; EP2 antag: 44; NPY-Y1 PAM-ag: inactive; EP2 modulator: inactive

What do the screens show for `CCOc1ccc2[nH]c3c(c2c1)CN(C(=O)CCCn1nc(C)cc1C)CC3`?
EP2 antag: inactive; EP2 modulator: inactive

What do the screens show for `O=C(NC1CCCC1)C(c1ccccc1Cl)N(Cc1cccnc1)C(=O)Cc1cccs1` (configuration not stated)?
EP2 antag: inactive; EP2 modulator: inactive

Results for Cc1cc2c(OCC(O)CN3CCCCC3)cccc2[nH]1 (configuration not stated) ?
NPY2 pot ag: 100.9; NPY Y1 blocker: inactive; EP2 antag: inactive; NPY-Y1 PAM-ag: 110.0; EP2 modulator: inactive
